Shown are actives, neighbours in structure and some others; about 1.9% of the full set was active somewhere.
NS3 helicase inh = HCV NS3 helicase inhibition; NS3 helicase DNA unwinding, Cy5 molecular beacon fluorescence; inhibition, % at 10.9 µM; 290,000 compounds, 0.56% hits; AID 1800;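 active means inhibition above the mean of all tested compounds plus 3 SD, set per campaign, cut at about 35% in these data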;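 further: 0% = DMSO wells and 100% = thioflavine S control wells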
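Compound dosing – single dose, 10.9 µM nominal final, DMSO 0.8% final · System – NS3 helicase fragment of HCV · Buffer or medium – MOPS pH 6.5, MgCl2, DTT, Tween20, BSA · Signal – Cy5 beacon fluorescence read at start and 1 h · Also added – annealed dual-labelled DNA beacon duplex, ATP-started · Schedule – 1 h at 25 °C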
VIM-2 inh = blocks Pseudomonas aeruginosa VIM-2 metallo-beta-lactamase | purified VIM-2, nitrocefin hydrolysis, epi-absorbance fluorescence | inhibition, % at 5.6 µM | 290,000 compounds, 0.89% hits | AID 1527;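 active means inhibition above the mean of all tested compounds plus 3 SD, cutoff set per screening run, cut at about 7.5% in these data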;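 further: red hydrolysis product quenches plate fluorescence so inhibitors raise well fluorescence; 0% = enzyme with DMSO and 100% = DMSO without enzyme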
FID counter = counter-screen for HCV NS3 helicase inhibitors: DNA intercalator displacement. 290,000 compounds, 0.17% hits. inhibition, % at 7.9 µM. AID 1845. DNA fluorescent intercalator displacement, fluorescence; in the data active means inhibition above about 37%;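 further: 0% = vehicle and 100% = reference compound; higher means more ethidium bromide displaced from hairpin DNA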
IMP-1 inhibitor = blocks Pseudomonas aeruginosa IMP-1 metallo-beta-lactamase | AID 1556 | purified IMP-1, nitrocefin hydrolysis, epi-absorbance fluorescence | 290,000 compounds, 0.45% hits | inhibition, % at 5.6 µM;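 active means inhibition above the mean plus 3 SD of all compounds in the same screening run, cut at about 4.5% in these data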;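 further: 0% = IMP-1 with DMSO and 100% = DMSO wells lacking enzyme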
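Test system: recombinant IMP-1 enzyme, purified / Medium: HEPES buffer pH 7.1 with ZnSO4 and Brij 35 / Doses: single dose, 5.6 µM / Times: 25 °C, 15 min preincubation, 25 min reaction / Detection: Epi-absorbance via hydrolysed-nitrocefin quenching of white-plate fluorescence, 480/530 nm, EDTA stop / Evaluation: percent inhibition from optical density relative to buffer-blank wells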
Starred values were filed as active, the others as inactive.

SMILES	NS3 helicase inh	VIM-2 inh	FID counter	IMP-1 inhibitor
Cc1ccc(C2C(C(=O)c3ccco3)=C(O)C(=O)N2c2nnc(C)s2)cc1 (configuration not stated)	11.2	0.8	-1.4	1.4
NC(=O)Cn1cnc2c(nnn2-c2ccc(F)cc2)c1=O	-5.4	-1.6	-2.0	-3.5
O=C(O)/C=C(\Oc1ccccc1)C1(O)CCCCC1	0.2	-2.0	0.8	-3.6
O=C(COc1ccc2c3c(c(=O)oc2c1)CCCC3)NCCCN1CCOCC1	-3.7	10.9*	13.6	-0.7
COc1ccc(Nc2nc(C)cc(C)c2C#N)cc1	-12.6	-2.4	-3.1	-3.2
CC(C)NC(=S)N/N=C1\CCCCC1C1CCCCC1 (configuration not stated)	0.0	-6.8	-4.3	-5.4
CC(C)CCNC(=O)NC(=O)COC(=O)/C=C/c1cc(Br)ccc1F	10.3	-2.2	2.0	-0.5
COc1ccc(Cl)cc1Nc1nc(-c2sc(NC(=O)CC(C)C)nc2C)cs1	0.7	0.1	-1.1	6.8*
CC(=O)NC(=S)Nc1ccccc1C(=O)Nc1ccccc1	7.7	-0.2	-6.3	28.4*
COc1ccc(C(=O)N2C(=O)c3ccc(N)cc3C2=O)cc1	-5.9	-0.4	0.2	7.7*
COc1ccc2c(CC(=O)OCC(=O)c3ccc(F)cc3)coc2c1	1.4	-1.9	-3.8	5.3*
COc1ccc(-c2nn(C)c(=O)c3ccccc23)cc1NS(C)(=O)=O	3.1	5.3	-5.0	-1.6
Cc1ccc(NC(=O)CNCc2ccccc2Cl)cc1S(=O)(=O)N(C)C	-18.5	0.1	-0.7	36.6*
CCN(CC)CCCNC(=S)N1CCC(c2nc3ccccc3[nH]2)CC1	-4.9	-0.7	8.7	-2.8
CC(Oc1ccc2c3c(c(=O)oc2c1)CCCC3)C(=O)NCCN1CCOCC1 (configuration not stated)	7.2	6.9	-5.6	-0.8
OC[C@@H]1CCCN1Cc1cn(-c2ccccc2)nc1-c1ccc2c(c1)OCO2	11.5	-2.7	15.8	-2.8
Cc1ccc(CN2C(=O)CCC2C(=O)NCc2ccccc2Cl)cc1 (configuration not stated)	7.0	-4.2	-31.0	-0.8
O=C(Nc1ccccc1C(=O)O)c1cccc(N2C(=O)c3ccccc3C2=O)c1	2.6	-1.2	-12.8	-1.2
CCN(CC)CC(=O)Nc1cc(N(C)C)nc2ccccc12	-6.7	-0.6	49.4*	-2.4
O=C(NN1C(=O)/C(=C/c2ccc(O)cc2)SC1=S)c1ccccc1O	32.7	0.6	28.7	4.8*
C=CCn1cc(CN2CCC(C(=O)Nc3cccc(-c4cccc(Cl)c4)c3)CC2)c(C)n1	-72.4	1.6	40.8*	-0.1
CC(=O)c1ccc(Nc2cc(C)nc3c(C)cccc23)cc1	3.2	1.6	6.4	-2.2
COC(=O)c1ccc(NC(=O)CN2C(=O)c3ccccc3S2(=O)=O)cc1	17.3	-3.4	-14.3	-0.8
O=C(Nc1ccccn1)c1cc(-c2cccc(Cl)c2)nc2ccccc12	1.1	-3.5	-5.5	-2.0
CNC(=O)CSc1nc2sccc2c(=O)n1-c1ccccc1	1.9	-0.7	-5.2	-2.6
SMILES	NS3 helicase inh	VIM-2 inh	FID counter	IMP-1 inhibitor
CCc1ccc(NC(=O)CS(=O)CC(=O)Nc2ccc(N3CCOCC3)cc2)cc1 (configuration not stated)	-22.8	-1.0	-25.1	36.2*
O=Cc1c(NCc2ccc(F)cc2)c2ccccc2[nH]c1=O	8.1	-0.3	-10.9	-5.1
O=C(O)c1cccc2c1C(=O)c1cccc3snc-2c13	0.9	8.3*	1.7	-1.9
COc1cc(CNCc2ccccn2)ccc1OCc1ccc(Cl)c(Cl)c1	-34.7	10.1*	30.4	-5.0
CCN1CCN(c2cc(C)c3cc(NC(=O)c4cncc(Br)c4)ccc3n2)CC1	-66.6	2.5	37.8*	0.2
CCN(CC(=O)Nc1ccc(NC(C)=O)cc1)C(=O)/C=C/c1c(C)nn(-c2ccc(F)cc2)c1C	0.9	-0.2	-29.9	-0.9
O=[N+]([O-])c1cccc(/C=N/Nc2nc(C(Cl)(Cl)Cl)nc3ccccc23)c1	-4.7	-3.7	0.8	-4.3
COc1ccc(-c2c(-c3ccccc3OC)sc3ccccc23)cc1OC	-20.8	-0.6	-26.8	-2.3
COc1ccc(Cl)cc1S(=O)(=O)NC(C)C(=O)NCc1cccnc1 (configuration not stated)	-3.3	0.0	-5.5	-0.9
CCCSCCCNC(=O)Cn1nc(CC)n2c(cc3c(OC)cccc32)c1=O	-11.0	-0.3	-15.5	9.1*
O=C(Nc1ccc(Cl)c(C(F)(F)F)c1)C1CCCN(S(=O)(=O)c2cnc[nH]2)C1 (configuration not stated)	-15.5	-1.6	-8.6	6.6*
Cn1c(=O)c([N+](=O)[O-])c(NCC2CCCO2)c2ccccc21 (configuration not stated)	-6.4	-1.2	-4.4	-3.9
COc1ccc(-c2c(C(=O)O)c(C(=O)O)c3n2CCC3)cc1	-2.5	11.1*	-8.0	-0.6
Oc1c(Br)cc(Br)cc1CNc1ccc(F)cc1	6.9	-1.4	-7.2	-2.3
C/C(=N\NC(=O)CNC(=O)c1cccs1)c1ccc(Cl)c(Cl)c1	4.7	-0.9	-19.3	-2.8
COc1ccc2c(c1OC)c(=O)n1c3ccc(OC(C)C(=O)NCCCN4CCOCC4)cc3c3ccnc2c31 (configuration not stated)	4.5	11.4*	17.1	-1.5
CC(C)N(C(=O)CSc1nnc(NC(=O)c2cccs2)s1)C(C)C	-4.2	10.0*	-15.7	-2.6
COc1ccc(-c2cc(-c3n[nH]c(=S)n3-c3cccc4ccccc34)[nH]n2)cc1	-3.1	-2.5	-29.6	-0.6
CCOc1ccc(NC(=O)N(Cc2ccc(C)cc2)Cc2ccccn2)cc1	-12.4	-2.4	-29.3	-3.2
Cc1cc(N2CCN(c3ccccc3)CC2)n2c(n1)nc1ccccc12	7.1	10.9*	-42.4	-3.6
O=C(CC1C(=O)NCCN1Cc1cccc(F)c1)NCCCOc1cccnc1 (configuration not stated)	3.6	-1.6	-34.1	-1.5
Cc1cc(/C=C(\C#N)C(=O)Nc2ccc(F)cc2)c(C)n1-c1ccc(N2CCOCC2)c([N+](=O)[O-])c1	3.2	0.7	5.6	5.0*
Cc1ccc(C)c(OCC(=O)Nc2ccc(S(=O)(=O)Nc3ncccn3)cc2)c1	16.0	-1.7	-27.7	-2.4
CCCCc1c(O)nc(SCC(=O)c2ccccc2)[nH]c1=O	6.2	-0.3	4.5	11.8*
Cc1cccn2c(=O)c(C(=O)NCCCN3CCCCC3C)c(O)nc12 (configuration not stated)	1.1	9.5*	-1.1	-2.1
O=C1C(Cl)=C(Nc2ccccc2O)C(=O)N1c1ccccc1	11.4	9.3*	1.3	-5.1
Cc1cc(OCC(=O)Nc2ccccn2)c2c(C)c(C)c(=O)oc2c1	-4.6	2.1	-7.6	-2.9
CCOC(=O)C(C)Sc1ccc2nnc(-c3ccc(F)cc3)n2n1 (configuration not stated)	11.6	-1.3	-14.9	-4.2
OC(COc1ccccc1F)CN1CCC(Cc2ccccc2)CC1 (configuration not stated)	-6.2	-1.6	8.4	-2.5
